# Assay results taken from ChEMBL document CHEMBL4706565, “Anti-glioma effects of 2-aminothiophene-3-carboxamide derivatives, ANO1 channel blockers” (Eur J Med Chem, 2020).
# Activity calls are given as the source filed them. No cut-off for these calls is given here.
# Key:
# [1] = target: T1, Anoctamin-1 (Homo sapiens) (UniProt Q5XXA6); test: Induction of ANO1 degradation in human U251 cells at 10 uM incubated for 24 hrs by western blot analysis; format: cell-based; conditions: U-251
# T1 sequence (whole entry): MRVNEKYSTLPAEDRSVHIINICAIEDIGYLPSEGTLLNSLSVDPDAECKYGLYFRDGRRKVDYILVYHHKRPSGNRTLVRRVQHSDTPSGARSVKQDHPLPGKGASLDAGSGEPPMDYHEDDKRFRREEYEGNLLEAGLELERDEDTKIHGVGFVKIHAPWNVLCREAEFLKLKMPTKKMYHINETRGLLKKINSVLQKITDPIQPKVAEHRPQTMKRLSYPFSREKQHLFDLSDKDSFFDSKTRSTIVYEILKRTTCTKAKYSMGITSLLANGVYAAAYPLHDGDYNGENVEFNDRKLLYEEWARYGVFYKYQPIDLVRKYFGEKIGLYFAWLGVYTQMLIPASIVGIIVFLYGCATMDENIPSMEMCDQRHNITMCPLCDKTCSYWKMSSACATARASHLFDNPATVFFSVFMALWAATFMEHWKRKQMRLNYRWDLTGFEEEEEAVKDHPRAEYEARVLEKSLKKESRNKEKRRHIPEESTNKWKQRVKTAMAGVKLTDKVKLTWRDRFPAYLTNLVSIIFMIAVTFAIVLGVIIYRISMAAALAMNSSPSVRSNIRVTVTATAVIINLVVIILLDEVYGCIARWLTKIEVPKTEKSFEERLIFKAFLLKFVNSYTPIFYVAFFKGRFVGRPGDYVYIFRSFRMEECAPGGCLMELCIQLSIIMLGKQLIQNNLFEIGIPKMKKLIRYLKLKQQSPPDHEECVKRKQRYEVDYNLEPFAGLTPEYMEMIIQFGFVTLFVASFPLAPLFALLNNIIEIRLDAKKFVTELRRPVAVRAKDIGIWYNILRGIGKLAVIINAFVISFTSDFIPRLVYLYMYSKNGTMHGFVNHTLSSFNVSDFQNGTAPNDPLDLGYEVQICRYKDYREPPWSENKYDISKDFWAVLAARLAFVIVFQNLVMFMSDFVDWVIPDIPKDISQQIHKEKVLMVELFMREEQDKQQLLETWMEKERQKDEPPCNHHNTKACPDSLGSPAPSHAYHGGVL
# Outline: (§1)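 U251 cells (5×10^5) treated with 10 μM inhibitor for 24 h. Alternatively, treated 6 h with 10 μM inhibitor, then MG132 (20 μM, a proteasome inhibitor) for a further 18 h. NP40 lysates immunoblotted for ANO1, β-actin as loading control; band densitometry.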
# [2] = system: U-251; test: Inhibition of cell migration in human U251 cells at 5 uM incubated for 18 hrs by wound healing assay; format: functional, cell-based
# Outline: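 U251 monolayer, 2.0×10^5 cells/well, plated overnight, then scratched and washed with PBS. Incubated 18 h in complete medium with compound (1, 5 or 10 μM). Wound area imaged before and after incubation; migration ratio taken from migrated area. One-way ANOVA.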
# [3] = Antiproliferative activity against mouse primary astrocytes assessed as reduction in cell viability measured after 72 hrs by Celltiter-Glo luminescent assay; format: cell-based, Astrocyte
# Outline: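 Primary astrocytes isolated from adult mouse brain by a previously reported method. 5.0×10^3 cells/well, compound as 1:4 serial DMSO dilutions, CellTiter-Glo viability at 72 h.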
# [4] = system: U-251; test: Upregulation of E-cadherin protein expression in human U251 cells incubated for 18 hrs by Western blot analysis; format: functional, cell-based; conditions: dose 1-10 µM
# Outline: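 U251 cells (5×10^5) treated with compounds for 18 h, lysed in NP40 buffer with protease inhibitors. 25 μg lysate run on SDS-PAGE and blotted for E-cadherin, β-actin as loading control. Primary antibodies at 1:1000 (actin 1:10000). Bands quantified by densitometry; one-way ANOVA.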
# [5] = system: U-251; test: Antiproliferative activity against human U251 cells overexpressing ANO1 assessed as reduction in cell viability measured after 72 hrs by Celltiter-glo assay; format: functional
# Outline: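 5.0×10^3 cells/well seeded, overnight, then compounds added as 1:4 serial dilutions in DMSO; viability read after 72 h with CellTiter-Glo luminescence. GI50 from fitted dose-response curves; triplicate wells, SD from three independent experiments. DMEM for U251 and U138, MEM for U87MG, both with 10% FBS and pen/strep, 37 °C, 5% CO2.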
# [6] = system: U-251; test: Inhibition of cell migration in human U251 cells at 10 uM incubated for 18 hrs by wound healing assay; format: functional
# Outline: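 U251 monolayer, 2.0×10^5 cells/well, plated overnight, then scratched and washed with PBS. Wound area imaged before and after incubation; migration ratio taken from migrated area. One-way ANOVA.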
# [7] = target: T2, Protein tweety homolog 1 (Mus musculus) (UniProt Q9D3A9); test: Inhibition of GFP-fused mouse TTYH1 channel expressed in HEK293A cells assessed as inhibition of channel current amplitude at 1 to 10 uM at membrane potential of +80 mV by patch clamp electrophysiology assay; format: cell-based; conditions: HEK293-A, dose 1-10 µM
# T2 sequence (whole entry): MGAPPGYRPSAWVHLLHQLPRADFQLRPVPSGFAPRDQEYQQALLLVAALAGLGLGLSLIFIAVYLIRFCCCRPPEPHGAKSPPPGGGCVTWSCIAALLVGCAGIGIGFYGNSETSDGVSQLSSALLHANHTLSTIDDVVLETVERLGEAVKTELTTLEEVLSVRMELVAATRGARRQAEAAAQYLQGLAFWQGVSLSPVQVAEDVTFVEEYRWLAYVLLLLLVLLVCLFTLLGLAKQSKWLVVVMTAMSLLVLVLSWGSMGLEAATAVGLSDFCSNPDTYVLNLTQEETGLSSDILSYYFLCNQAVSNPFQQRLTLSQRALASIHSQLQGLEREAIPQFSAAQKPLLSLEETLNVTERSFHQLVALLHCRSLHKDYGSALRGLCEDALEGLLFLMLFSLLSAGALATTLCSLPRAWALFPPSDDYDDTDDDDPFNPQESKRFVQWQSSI
# Outline: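 Whole-cell recording at room temperature in HEK293A cells transfected with GFP-mANO1, GFP-mANO2 or GFP-mTTYH1. 1 s ramps from +80 to -80 mV, holding potential -10 mV. For ANO1/ANO2: pipette CsCl 146 mM with Ca-EGTA-NMDG, pH 7.3; bath NaCl-based, pH 7.3. For TTYH1: Tris-aspartate pipette (pH 7.2) and Tris-HCl bath (pH 7.4), with […] and BaCl2 added to block K+ channels, and hypotonic (220 mOsm/kg) bath. Washout recordings assessed reversibility.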
# [8] = target: T3, Anoctamin-1 (Homo sapiens, UniProt Q5XXA6); test: Inhibition of human ANO1 channel expressed in HEK293 cells incubated for 10 mins by FLIPR assay; format: cell-based
# T3 sequence (Q5XXA6 whole entry): T1 sequence (whole entry)
# Outline: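 HEK293 cells expressing human ANO1, 50,000 cells/well, plated overnight. Loaded with FLIPR Red membrane-potential dye in HEPES-buffered saline (pH 7.4) for 40-60 min at room temperature. Compound added for 10 min at room temperature, final DMSO 0.5%.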
# [9] = target: T1, Anoctamin-1 (Homo sapiens); test: Induction of ANO1 degradation in human U251 cells at 10 uM preincubated with compound for 6 hrs followed by treatment with proteasome inhibitor, MG132 for 18 hrs by western blot analysis; format: cell-based; conditions: U-251, time 24.0 hrs; outline: as §1
Activity [1],GI50 [5],inhibition [7],IC50 [8],Activity [9],SMILES,inhibition [2],GI50 at 72 h [3],Activity [4],inhibition at 10 µM [6],inhibition [6]
Active,12.6 µM,inactive,3.1 µM,inactive,CC(C)(C)C(=O)Nc1sc2c(c1C(N)=O)CCC(C(C)(C)C)C2 (stereo not drawn),Active,94.8 µM,Dose-dependent effect,90%,–
Active,12 µM,inactive,2.36 µM,inactive,NC(=O)c1c(NC(=S)NC(=O)c2ccc(Cl)cc2)sc2c1CCC2,Active,45.1 µM,Dose-dependent effect,–,Active
